Measurements: ChEMBL document CHEMBL1141554, “Discovery of new MurF inhibitors via pharmacophore modeling and QSAR analysis followed by in-silico screening” (Bioorg Med Chem, 2008)
The source made the active and inactive calls. The rule behind the calls is not given here.

What was measured:
[1] = target: T1, UDP-N-acetylmuramoyl-tripeptide--D-alanyl-D-alanine ligase (Pseudomonas aeruginosa) (UniProt Q9EY48); assay: Inhibition of Pseudomonas aeruginosa MurF ATPase activity assessed as residual enzyme activity at 5 mM by spectrophotometric assay relative to control
T1 sequence (whole entry): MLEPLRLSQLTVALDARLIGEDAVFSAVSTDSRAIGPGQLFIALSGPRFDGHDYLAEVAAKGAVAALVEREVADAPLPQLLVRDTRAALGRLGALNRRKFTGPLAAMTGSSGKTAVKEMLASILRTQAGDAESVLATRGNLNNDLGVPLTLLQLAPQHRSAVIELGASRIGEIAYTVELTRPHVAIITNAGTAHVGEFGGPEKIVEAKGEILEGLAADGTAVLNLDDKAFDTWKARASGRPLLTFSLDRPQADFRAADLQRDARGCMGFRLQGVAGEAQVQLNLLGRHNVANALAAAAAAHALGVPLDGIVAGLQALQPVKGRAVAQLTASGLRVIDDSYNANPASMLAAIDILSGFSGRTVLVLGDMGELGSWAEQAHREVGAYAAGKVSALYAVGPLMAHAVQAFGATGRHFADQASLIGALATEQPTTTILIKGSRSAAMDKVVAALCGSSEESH

[2] = target: T2, UDP-N-acetylmuramoyl-tripeptide--D-alanyl-D-alanine ligase (Pseudomonas aeruginosa, UniProt Q9EY48); assay: Inhibition of Pseudomonas aeruginosa MurF ATPase activity by spectrophotometric assay
T2 sequence (Q9EY48 whole entry): T1 sequence (whole entry)
Procedure, shortened: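 Purified recombinant P. aeruginosa MurF was used at a high enzyme concentration. It was pre-incubated with a range of compound concentrations in pH 8.6 buffer (40 mM KCl, 500 mM NaCl, 1 mg/ml BSA, 10 mM MgCl2) before UDP-MurNAc-Ala-Glu-meso-A2pm and the other substrates were added. IC50 was derived from percent residual ATPase activity versus compound-free enzyme.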

[3] = target: T3, UDP-N-acetylmuramoylalanine-D-glutamyl-lysine-D-alanyl-D-alanine ligase (Streptococcus pneumoniae R6, UniProt Q8DNV6); assay: Inhibition of Streptococcus pneumoniae MurF
T3 sequence (Q8DNV6 whole entry): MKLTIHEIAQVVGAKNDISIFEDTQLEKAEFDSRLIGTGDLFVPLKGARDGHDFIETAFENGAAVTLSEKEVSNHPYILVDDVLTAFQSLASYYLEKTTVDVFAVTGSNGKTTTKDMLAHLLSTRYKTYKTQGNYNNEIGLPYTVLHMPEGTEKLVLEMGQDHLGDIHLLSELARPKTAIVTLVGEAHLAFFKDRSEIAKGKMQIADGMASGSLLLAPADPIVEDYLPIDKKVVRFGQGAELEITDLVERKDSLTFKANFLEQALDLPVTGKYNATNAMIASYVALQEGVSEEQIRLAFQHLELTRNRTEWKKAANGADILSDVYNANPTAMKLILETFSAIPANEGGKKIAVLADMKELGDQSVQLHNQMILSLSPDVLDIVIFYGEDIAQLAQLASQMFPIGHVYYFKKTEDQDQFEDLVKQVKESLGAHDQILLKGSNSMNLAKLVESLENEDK

Escherichia coli = assay: Antibacterial activity against Escherichia coli; assay type: functional, organism-based
Staphylococcus aureus = assay: Antibacterial activity against Staphylococcus aureus; assay type: functional, organism-based
Pseudomonas aeruginosa = assay: Antibacterial activity against Pseudomonas aeruginosa; assay type: functional, organism-based
[4] = test system: MurF (Streptococcus pneumoniae); assay: Inhibition of Streptococcus pneumoniae MurF

Row | Compound | Activity [1] [%] | IC50 [2] [µM] | IC50 [3] [µM] | other results
1 | N#Cc1cc(CCc2ccncc2)sc1NC(=O)c1cc(S(=O)(=O)N2CCOCC2)ccc1Cl | – | – | 6 | –
2 | C[C@]12CCC(=O)C=C1CC[C@@H]1[C@@H]2[C@@H](O)C[C@@]2(C)[C@H]1CC[C@]2(O)C(=O)COC(=O)CCC1CCCC1 [HYDROCORTISONE CYPIONATE] | 86 | > 5000 | – | –
3 | C[C@@H]1O[C@@H]1P(=O)(O)O [FOSFOMYCIN] | – | – | – | IC50 [4]: 15 µM
4 | N#Cc1c(NC(=O)c2cc(S(=O)(=O)N3CCCCC3)ccc2Cl)sc2c1CCC2 | – | – | 2.5 | –
5 | N#Cc1c(NC(=O)c2cc(S(=O)(=O)N3CCOCC3)c(Cl)cc2Cl)sc2c1CC(c1ccc(O)cc1)CC2 (stereo not given) | – | – | 0.022 | –
6 | N#Cc1c(NC(=O)c2cc(S(=O)(=O)N3CCOCC3)c(F)cc2Cl)sc2c1CCC2 | – | – | > 6.4 | –
7 | CCN(CC)S(=O)(=O)c1ccc(Cl)c(C(=O)Nc2sc3c(c2C#N)CC(c2ccc(O)cc2)CC3)c1 (stereo not given) | – | – | 0.054 | –
8 | N#Cc1c(NC(=O)c2cc(S(=O)(=O)N3CCOCC3)c(Cl)cc2Cl)sc2c1CC(c1ccccc1)CC2 (stereo not given) | – | – | 0.07 | –
9 | CCN(CC)S(=O)(=O)c1cc(C(=O)Nc2sc3c(c2C#N)CC(c2ccc(O)cc2)CC3)c(Cl)cc1Cl (stereo not given) | – | – | 0.067 | –
10 | CCOC(=O)C1CCc2sc(NC(=O)c3cc(S(=O)(=O)N(CC)CC)ccc3Cl)c(C#N)c2C1 (stereo not given) | – | – | 6 | –

Now from value to compound, other results behind:

Row | Activity [1] [%] | IC50 [2] [µM] | Compound | IC50 [3] [µM] | other results
11 | 48 | 4800 | CSc1ncnc2c1ncn2CC(=O)[C@@]1(O)CC[C@H]2[C@@H]3CCC4=CC(=O)CC[C@]4(C)[C@H]3[C@@H](O)C[C@@]21C | – | –
12 | 100 | > 5000 | O=S(=O)(O)c1ccc(/N=N/c2ccc(O)c(/N=N/c3ccc(S(=O)(=O)O)c4ccccc34)c2O)c2ccccc12 | – | –
13 | 0 | 325 | COc1ccc(CCN2C(=O)c3cccc4c(Sc5ccccc5[N+](=O)[O-])ccc(c34)C2=O)cc1OC | – | Activity (Escherichia coli): inactive; Activity (Staphylococcus aureus): inactive; Activity (Pseudomonas aeruginosa): inactive
14 | 0 | 300 | O=C1C=CC(=O)C(SCCCSC2=CC(=O)C(SCCCSC3=CC(=O)C=CC3=O)=CC2=O)=C1 | – | Activity (Escherichia coli): inactive; Activity (Staphylococcus aureus): inactive; Activity (Pseudomonas aeruginosa): inactive
15 | 51 | > 5100 | CCOC(=O)Cn1/c(=N/N=C/c2ccc([N+](=O)[O-])o2)sc2cc(OC)ccc21 | – | –
16 | 67 | > 5000 | C[C@]12CCC(=O)C=C1CC[C@@H]1[C@@H]2[C@@H](O)C[C@@]2(C)[C@H]1CC[C@]2(O)C(=O)COC(=O)c1cc([N+](=O)[O-])ccc1Cl | – | –
17 | 0 | 125 | COc1ccc(NC(=O)C(=O)Cc2nc3ccc([N+](=O)[O-])cc3nc2O)c(OC)c1 | – | Activity (Escherichia coli): inactive; Activity (Staphylococcus aureus): inactive; Activity (Pseudomonas aeruginosa): inactive
18 | 71 | > 5000 | O=S(=O)(SC(=S)NCCNC(=S)SS(=O)(=O)c1ccc(Cl)cc1)c1ccc(Cl)cc1 | – | –
19 | 84 | > 5000 | Cn1nnnc1SCC1=C(C(=O)O)N2C(=O)[C@@H](NC(=O)[C@H](OC=O)c3ccccc3)[C@H]2SC1 [CEFAMANDOLE NAFATE] | – | –
20 | 42 | 4300 | C[C@]12CCC(=O)C=C1CC[C@@H]1[C@@H]2[C@@H](O)C[C@@]2(C)[C@H]1CC[C@]2(O)C(=O)COC(=O)C1C2C=CC(C2)C1C(=O)O (stereo not given in full) | – | –
